Measured values published in ChEMBL document CHEMBL3351414, “Novel 9'-substituted-noscapines: synthesis with Suzuki cross-coupling, structure elucidation and biological evaluation” (Eur J Med Chem, 2014).
pIC50: −log10 of the molar value.

Columns and labels:
CA46 [1] = test: Cell cycle arrest in human CA46 cells assessed as reduction in mitotic index by Giemsa staining method relative to control; type: functional; set-up: scale not given: the % may be the effect or the level left
Outline: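 CA46 Burkitt lymphoma cells grown in RPMI 1640 with 17% FBS and 2 mM L-glutamine at 37 °C, 5% CO2, treated 16 h. Cells were swollen 10 min in half-strength PBS, fixed in 0.5% acetic acid–1.5% ethanol, then spread from 25% acetic acid/75% ethanol. Slides were Giemsa-stained. Mitotic cells were those with condensed chromosomes and no nuclear membrane, with ≥200 cells counted per condition.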

CA46 [2] = test: Cell cycle arrest in human CA46 cells assessed as accumulation at G2/M phase at 5 times IC50 by flow cytometry; type: functional
[3] = Antiproliferative activity against human RS4:11 cells assessed as reduction in cell viability after 72 hrs by MTT assay; type: functional, cell-based; conditions: RS4-11, 72 h
Outline: (§1)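 Cells kept in RPMI-1640 (Jurkat, SEM, RS4;11) or DMEM (A549, HeLa, IGROV-1, HT-29) with 10% FBS plus penicillin/streptomycin. 8×10^3 cells per well were left 18 h at 37 °C in 5% CO2. Medium was then replaced with fresh medium holding graded compound concentrations from 10 mM DMSO stocks. Cells were incubated 72 h and viability read by MTT. IC50 is the mean ± SEM from dose–response curves of at least three independent experiments.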

IGROV-1 = test: Antiproliferative activity against human IGROV1 cells assessed as reduction in cell viability after 72 hrs by MTT assay; type: functional, cell-based; conditions: IGROV-1, 72 h; outline: as §1
[4] = Antiproliferative activity against human SEM cells assessed as reduction in cell viability after 72 hrs by MTT assay; type: functional, cell-based; outline: as §1
PBL [5] = test: Cytotoxicity against resting human PBLs assessed as reduction in cell growth; type: cell-based
Outline: (§2)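 Peripheral blood lymphocytes from healthy donors, tested either resting (no PHA) or PHA-stimulated. Value is the concentration reducing cell growth by 50%, mean ± SEM of three separate experiments.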

PBL [6] = test: Cytotoxicity against PHA-stimulated human PBLs assessed as reduction in cell growth; type: cell-based; outline: as §2
LoVo = test: Antiproliferative activity against human LoVo cells assessed as reduction in cell viability after 72 hrs by MTT assay; type: functional, cell-based
Jurkat = test: Antiproliferative activity against human Jurkat cells assessed as reduction in cell viability after 72 hrs by MTT assay; type: functional, cell-based; outline: as §1
HT-29 = test: Antiproliferative activity against human HT-29 cells assessed as reduction in cell viability after 72 hrs by MTT assay; type: functional, cell-based; conditions: HT-29, 72 h; outline: as §1
CCRF-CEM = test: Antiproliferative activity against human CEM cells assessed as reduction in cell viability after 72 hrs by MTT assay; type: functional, cell-based
A549 = test: Antiproliferative activity against human A549 cells assessed as reduction in cell viability after 72 hrs by MTT assay; type: functional, cell-based; conditions: A549, 72 h; outline: as §1

COc1ccc(/C=C\c2cc(OC)c(OC)c(OC)c2)cc1O [COMBRETASTATIN A4]
Activity (CA46 [1]): 46%
Activity (CA46 [2]): >80%

COc1ccc(-c2c3c(c(OC)c4c2OCO4)[C@H]([C@H]2OC(=O)c4c2ccc(OC)c4OC)N(C)CC3)cc1
pIC50 [3]: 4.90
pIC50 (IGROV-1): 4.25
pIC50 [4]: 4.82
pIC50 (PBL [5]): < 3.70
pIC50 (PBL [6]): < 3.70
pIC50 (LoVo): 4.54
pIC50 (Jurkat): 4.95
pIC50 (HT-29): 4.32
pIC50 (CCRF-CEM): 4.59
pIC50 (A549): < 4.00
